Source: PubChem (several laboratories)
FLuc stim CS = FLuc activators, initial screening, artefact control for FLuc-dependent activation tests, biochemical, ATPlite luminescence; Luciferin 4-monooxygenase (Photinus pyralis), P08659; ATPlite luciferase biochemical, 10 min; 0 = ATP-free wells, 1 = DMSO control; activation factor at 10 µM; 200,000 tested, under 10 active;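 active = luciferase activation factor, scaled between plate controls, of at least 2 with compound at 10 µM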
Target sequence (P08659 whole entry, looked up): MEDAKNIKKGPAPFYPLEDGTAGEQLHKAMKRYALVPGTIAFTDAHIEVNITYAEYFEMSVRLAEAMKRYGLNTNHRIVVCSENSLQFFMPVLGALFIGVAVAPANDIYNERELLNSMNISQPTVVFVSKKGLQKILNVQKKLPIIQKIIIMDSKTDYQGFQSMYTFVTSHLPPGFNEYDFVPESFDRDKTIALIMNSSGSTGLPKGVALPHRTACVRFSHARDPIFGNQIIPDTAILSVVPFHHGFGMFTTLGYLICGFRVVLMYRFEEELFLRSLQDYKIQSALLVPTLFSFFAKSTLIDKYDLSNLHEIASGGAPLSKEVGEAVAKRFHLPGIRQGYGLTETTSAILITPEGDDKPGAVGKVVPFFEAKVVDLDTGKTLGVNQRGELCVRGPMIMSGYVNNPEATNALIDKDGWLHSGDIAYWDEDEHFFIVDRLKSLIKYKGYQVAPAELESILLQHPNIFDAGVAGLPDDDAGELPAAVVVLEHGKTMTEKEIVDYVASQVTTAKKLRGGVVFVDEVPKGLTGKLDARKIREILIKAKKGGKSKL
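Material: Luciferase/luciferin reagent mix | Doses: Test compounds dosed from 2 mM stocks in 100% DMSO | Timing: 10 min incubation after luciferase reagent addition, room temperature | Measured by: Luminescence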
STAT1 activator = STAT1 signaling activators, primary screen, cell-based, HTS, luciferase reporter; NIH 3T3 STAT1-luciferase reporter, IFN-gamma, luminescence; 100% = IFN-gamma alone, no compound; activation (% of control), % at 5.5 µM; 2.6% of 200,000 active; AID 932, 2007;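 active = activation above the screen-wide mean activation plus 3 SD, cut at about 130% in these data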;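 also: raw ratio to IFN-gamma control signal so 100% means no change and 0% no light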
FLuc inhib CS = firefly luciferase enzyme inhibitors, primary screen, artefact control for luciferase-based inhibitor screens, biochemical, luminescence, ATPLite | Luciferin 4-monooxygenase (Photinus pyralis), P08659 | 10 min | inhibition, % at 10 µM | 1.5% of 200,000 active | AID 1006, 2008;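 active = inhibition above about 50% when tested at 10 µM, limit read from the data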
NF-kB neuron act = activators of NF-kB expression in neurons, primary screen, cell-based, HTS; human neuronal cells, NF-kB reporter expression; active compounds read high; fold change at 12.5 µM; 1.6% of 190,000 active; AID 1239, 2008; in the data active = fold change above about 3.3
sdo1 growth = growth rescue of sdo1-depleted yeast, primary screen, S. cerevisiae, bone marrow failure model | z-score at 10 µM | S. cerevisiae sdo1-depleted JHY4D growth rescue, OD600 30 h; active compounds read high; pdr5 snq2 efflux-pump mutant strain | 0.21% of 140,000 active | AID 817, 2007;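 active = z-score above 3 at both the 24 hr and the 30 hr optical density reads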;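 also: z-score against mean and SD of all compound wells on the same plate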
APP 5'UTR act = activators of APP 5'UTR luciferase reporter, primary screen, SH-SY5Y cells. SH-SY5Y APP 5'UTR luciferase reporter, luminescence; zero percent = DMSO vehicle wells. AID 1276, 2008. activation, % at 2 µM. 1% of 190,000 active;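 active = activation above a set limit, based on mean plus 3 SD of controls, cut at about 140% in these data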
Numbers without * were called inactive; · = no result shown; [ ] = another dose, or the depositor's remark. Rows were chosen to be rich in hits. Some 4.3% of all compounds tested hit in one or more screens of this group.

SMILES	FLuc stim CS	STAT1 activator	FLuc inhib CS	NF-kB neuron act	sdo1 growth	APP 5'UTR act
Cc1cc(C(=O)N/N=C/c2ccc[nH]2)n[nH]1	1	102	3	4.4*	1.3	-5
CC1(C)N=C(N)N=C(N)N1c1ccccc1	1.1	103	-6	3.8*	1.9	-6
COC12NC(=O)N(C)C1(OC)C(=O)N(C)C(=O)N2C (stereo unspecified)	1	92	-2	0.99	2.3	0
COc1ccc(-c2cc(C(=O)c3c(N)n(C)c(=O)n(C)c3=O)c3ccccc3n2)cc1OC	0.4	111	62*	1.2	·	11
Cc1cnc(CN(C)Cc2c(C(=O)N3CCc4ccccc4C3)nc3ccc(Cl)cn23)[nH]1	1	100	-3	1	·	7
Cn1c(NC(=O)c2cccnc2)nc2ccccc21	0.8	148*	21	2.2	0.77	74
CCn1c2ccccc2c2cc(NC(=O)c3ccccc3[N+](=O)[O-])ccc21	1.1	91	-8	1	-0.9	5
Nc1ccc2c(c1)C/C(=C/c1ccco1)C2=O	0.1	210*	87*	1	0.78	189*
COc1ccc2occ(C(=O)c3cccs3)c2c1	0.7	128	33	4.3*	-0.95	55
CC1(C)CC(=O)c2cnc(N3CCc4ccccc4C3)nc2C1	0.9	133*	12	1.8	-0.91	-4
O=C(Nc1nc2ccccc2[nH]1)c1ccc([N+](=O)[O-])cc1	0.5	116	51*	3	·	190*
CCOc1cc(/C=C/c2cc(C(=O)O)c3ccccc3n2)ccc1OC	0.1	107	86*	1.9	1.2	4
CC1=C(C(=O)OCc2ccccc2)C(c2ccc(Cl)cc2Cl)NC(=O)N1CCCC(=O)O (stereo unspecified)	1	101	2	2.5	-0.55	-9
O=C(COc1ccccc1C(=O)c1cnn(-c2ccccc2)c1)Nc1ccccc1	0.3	120	74*	1.4	-1.2	31
COc1ccc(C(=O)Cc2ccc3c(c2)OCO3)c(O)c1	0.8	147*	18	2.5	0.48	129
CCOc1ccc(C(=O)NC2=NCCS2)cc1	0.5	139*	52*	2.7	·	92
O=C(NCCCN1CCN(CCCNC(=O)c2cc([N+](=O)[O-])ccc2Cl)CC1)c1cc([N+](=O)[O-])ccc1Cl	1.1	97	-11	1.3	0.42	-6
Cc1cc2nc(-c3ccc(SCC(=O)Nc4ccc(S(=O)(=O)N5CCCC5)cc4)nc3)[nH]c2cc1C	0.3	140*	72*	2.9	-0.1	153*
O=C(O)/C(=C\c1ccc(Cl)cc1)c1ccc(F)cc1	1	104	-2	1.3	·	17
c1ccc(-c2ccccc2-c2nc(-c3cccnc3)no2)cc1	1.1	100	-8	0.86	-1.6	-12
Clc1ccc(Br)cc1-c1nc(-c2ccncc2)no1	1	137*	-1	1.2	-1.4	4
CN(C)C(=O)Nc1cnc2ccccc2c1	1	111	-2	1.3	0.72	1
CC1=Nc2ncnn2C(c2ccccc2)/C1=N\O (stereo unspecified)	1	94	-5	1.2	0.13	16
O=C(NCc1cccnc1)c1ccc([N+](=O)[O-])o1	1	103	-4	5.3*	·	-7
CC(C)(C)NC(=O)CCN(/N=C/c1ccc([N+](=O)[O-])o1)C1=NS(=O)(=O)c2ccccc21	1.1	88	-5	0.42	-0.87	4
SMILES	FLuc stim CS	STAT1 activator	FLuc inhib CS	NF-kB neuron act	sdo1 growth	APP 5'UTR act
Cc1ccc(CN2CCN(CC(C)C)C(CCO)C2)s1 (stereo unspecified)	1	135*	2	2.6	·	76
COc1ccc(NC2=C(NCCO)C(=O)c3ccccc3C2=O)cc1	0.9	101	6	4.3*	0.63	32
COc1ccccc1/C=C/C(=O)N1CCOCC1	1.1	101	-5	1	-0.12	-26
CCC(=O)Nc1ccc2oc(-c3cccc(C)c3)nc2c1	0.3	103	71*	3.5*	-0.24	190*
CCCCCCCCn1cnc2c(N)c(C)c(C)cc21	1	112	-2	4.5*	-2.4	-6
COc1cc(CC(NC(C)=O)C(=O)NC2CCN(c3c4c(nc5ncnn35)CCC4)CC2)cc(OC)c1 (stereo unspecified)	1	100	-3	1	·	12
C/C=C/c1ccc(OCCOc2cc(C=O)ccc2OC)c(OC)c1	0.7	131*	25	1.8	-1.9	28
Cc1cc(N2C(=O)C3C4CC(C(Br)C4Br)C3C2=O)no1 (stereo unspecified)	1	106	-1	1.2	-0.36	-6
CCNC(=S)Nc1ccc(-c2nc3ccccc3[nH]2)cc1	0.5	132*	51*	2.6	·	110
CCOc1cccc2cc(-c3csc(NC(=O)CCC(=O)N4CCC(C)CC4)n3)c(=O)oc12	1	98	-4	1.1	0.51	-5
COCCNC(=O)Cn1c(=O)n(C)c2ccccc21	1	105	-4	0.99	1.9	0
Cc1ccc(Oc2ccc(NC(=O)c3ccco3)cc2)cc1	1	119	4	1.7	-0.81	29
COc1ccc(N=Nc2nc3ccc(Br)cc3n2C)cc1	0.2	122	84*	2.7	-0.73	38
O=C(N/N=C/c1cn(-c2ccccc2)nc1-c1ccc2c(c1)OCCO2)c1ccncc1	1	148*	-1	1.9	·	133
Cc1ccc(C(=O)N/N=C(/CC(=O)c2cccs2)C(F)(F)F)cc1	1	107	-4	0.9	-1.3	9
O=C(O)C1CSC2(c3ccc(Br)cc3)CCC(=O)N12 (stereo unspecified)	1	94	-2	1.3	·	-8
Cc1ccc(/C(N)=N/OC(=O)c2ccc(Cl)cc2Cl)cc1	0.3	140*	75*	1.6	-1.8	154*
COc1ccc(/C=N/NC(=O)CC(=O)NC2CCCCC2)cc1	1	97	2	·	·	15
Cc1cc(NC(=O)Cn2c(C)nc3ccccc3c2=O)ccc1Br	1	98	-4	0.9	-1	4
COC(=O)c1ccc(NC(=O)Nc2ccc3c(c2)nc(C)n3C)cc1	1	117	1	1.1	·	17
CCCOc1ccc(-c2nnc(-c3ccncc3)o2)cc1	0.9	126	7	3.7*	-0.28	124
CCOC(=O)Nc1nc(-c2ccccc2)c(C(=O)c2ccc(Cl)cc2)s1	1	108	-4	3.9*	-1.5	-94
Nc1nc2ccc(O)cc2s1	1	96	0	1.8	1.2	8
CC(C)N1CCC(NC(=O)NC2CCCCC2)CC1	1	102	-2	1.2	·	7
CC1CC1c1ccc(/C=C(\C#N)C(=O)Nc2ccccc2Cl)o1 (stereo unspecified)	1	126	3	0.97	-0.08	26
